Series [1] relates to dengue virus type 2. Kind of series: Antiviral activity against Dengue virus 2 NGC infected in human A549 cells by CFI assay. The class given is functional, organism-based. The method, boiled down: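 CFI assay: A549 cells seeded 2 × 10^4/well, infected next day (MOI 0.3 for DENV-2) with compound-virus mixture for 1 h, then refed with compound-containing medium. On day 2 cells were methanol-fixed at 4°C and intracellular E protein detected by ELISA (4G2 primary, HRP anti-mouse secondary). EC50 is the average of two independent experiments.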

Series [2] deals with Mus musculus. Kind of series: Tmax in CD-1 mouse assessed as NITD449 level at 24.2 mg/kg, po by LC-MS-MS analysis. The following applies: in vivo. Also on record: dose 24.2 mg/kg, route oral. It is filed as ADME, organism-based. The method, boiled down:
(§1)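 Female CD-1 mice given the prodrug orally, formulated in 10% ethanol, 30% PEG 400, 60% D5W. Blood from three animals at 0.08, 0.25, 0.5, 1, 2, 4, 8, 16, 24 h; heparinized plasma extracted with acetonitrile-methanol-acetic acid. Parent nucleoside was quantified by LC-MS-MS (MRM, LLOQ 9.2 ng/ml) and noncompartmental analysis was run. F = dose-corrected AUC p.o./AUC i.v., with i.v. parent at 5 mg/kg.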

Series [3] deals with Mus musculus. Kind of series: AUC (0 to infinity) in CD-1 mouse assessed as NITD449 level at 24.2 mg/kg, po by LC-MS-MS analysis. It is filed as ADME, organism-based, Plasma. On the set-up: dose 24.2 mg/kg, route oral, time infinity. The following applies: in vivo. The method, boiled down:
as §1

The subject of series [4] is Mus musculus. Kind of series: Oral bioavailability in CD-1 mouse assessed as NITD449 level at 24.2 mg/kg by LC-MS-MS analysis. The class given is ADME, organism-based. The following applies: in vivo. The method, boiled down:
as §1

For series [5], the system named is Rattus norvegicus. The series can be described thus: Tmax in Wistar rat assessed as NITD449 level at 26.5 mg/kg, po by LC-MS-MS analysis. The class given is ADME, organism-based. Also on record: dose 26.5 mg/kg, route oral. As to conditions: in vivo. The method, boiled down:
(§2)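 Female Wistar rats, fasted overnight until 4 h postdose, given the prodrug orally in 10% ethanol, 30% PEG 400, 60% D5W. Serial blood from groups of three at 0.17–48 h. Parent nucleoside in plasma was measured by LC-MS-MS (LLOQ 9.2 ng/ml) with noncompartmental analysis. F was corrected for dose against parent i.v. at 5.9 mg/kg.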

The subject of series [6] is Rattus norvegicus. Kind of series: Oral bioavailability in Wistar rat assessed as NITD449 level at 26.5 mg/kg by LC-MS-MS analysis. The class given is ADME, organism-based. As to conditions: in vivo. The method, boiled down:
as §2

In series [7] the test system is dengue virus type 2. Kind of series: Antiviral activity against Dengue virus 2 NGC infected in african green monkey Vero cells after 48 hrs by plaque assay. It is filed as functional, organism-based. The method, boiled down:
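Titer reduction: Vero cells (4 × 10^5/well) infected 24 h after seeding at MOI 0.1 and treated immediately with compound. Culture medium was collected 48 h postinfection and titered by plaque assay; n = 3, mean ± SD.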

In series [8] the test system is Yellow fever virus. The series can be described thus: Antiviral activity against Yellow fever virus 17D infected in african green monkey Vero cells after 48 hrs by plaque assay. The class given is functional, cell-based.
For series [9], the system named is Yellow fever virus. Kind of series: Antiviral activity against Yellow fever virus 17D infected in african green monkey Vero cells at 12.5 uM after 48 hrs by plaque assay. The class given is functional.
For a further series, the system named is West Nile virus. The series can be described thus: Antiviral activity against West Nile virus infected in african green monkey Vero cells assessed as inhibition of RNA replication after 24 hrs by luciferase assay. It is filed as functional, organism-based. The method, boiled down:
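Vero cells infected at MOI about 0.1 with WNV replicon-packaged virus-like particles carrying luciferase, then treated with compound. Luciferase was read 24 h postinfection, relative to mock-treated cells set at 100%; n = 3.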

A further series concerns Chikungunya virus. Kind of series: Antiviral activity against Chikungunya virus infected in african green monkey Vero cells after 22 hrs by plaque assay. It is filed as functional, cell-based.
Series [10] deals with dengue virus type 2. The series can be described thus: Antiviral activity against Dengue virus 2 NGC infected in human A549 cells after 2 days by CFI assay in presence of 40 mg/ml human serum albumin and 2 mg/ml alpha-1-acid glycoprotein. As to conditions: A549, 48 h. It is filed as functional, organism-based. The method, boiled down:
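Modified CFI: A549 cells infected with DENV-2 New Guinea C (MOI 0.3) for 1 h without compound. Inoculum then replaced with medium containing compound dilutions plus the stated HSA and/or AGP. On day 2, cells methanol-fixed and intracellular E protein detected by ELISA (4G2 primary, HRP anti-mouse secondary); EC50 derived.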

For series [11], the system named is Rattus norvegicus. Kind of series: Toxicity in Wistar rat at 10 mg/kg/day, po for 2 weeks. It is filed as organism-based. On the set-up: route oral. The following applies: in vivo, 336 h. The method, boiled down: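 Male Wistar rats, 10 weeks old, dosed orally daily for 2 weeks; five per dose group. Clinical signs, body weight and mortality were monitored.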

In general, EC50 refers to the concentration that produces a half-maximal response. What is called Tmax is the time from dosing to the highest level. Broadly, the AUC is the area under the concentration-time curve, a measure of exposure.

Each structure is given as a SMILES string. The source made the active and inactive calls. The calls are words filed in the database; no cut-off is given here.

Take `C#C[C@@]1(O)[C@H](OC(=O)C(C)C)[C@@H](COC(=O)C(C)C)O[C@H]1n1cc(C(N)=O)c2c(N)ncnc21`: the values for the EC50 with dengue virus type 2 [1] and in the series with dengue virus type 2 [10] were 0.69 µM and 0.85 µM, respectively. In addition, the values for the Tmax with Mus musculus [2] and in the series with Rattus norvegicus [5] were 4.8 min and 30 min, respectively. Besides, in the series on Mus musculus [3], the exposure (AUC) came to 12.6 µM·h. The F in the series on Mus musculus [4] is reported as 32%; in the series with Rattus norvegicus [6], 13%. Further, the outcome in the series with dengue virus type 2 [7], in the series on Yellow fever virus [8], in the series with West Nile virus and in the series with Chikungunya virus was Active. For the same compound, the “fold change (FC)” value in the series with Yellow fever virus [9] is 100. Besides, the Activity result with Rattus norvegicus [11] was “Non-toxic”.

(Values after ChEMBL document CHEMBL1629704, “Inhibition of dengue virus by an ester prodrug of an adenosine analog” (Antimicrob Agents Chemother, 2010).)
